Measurements from ChEMBL document CHEMBL4138069, “Design, synthesis, molecular-docking and antimycobacterial evaluation of some novel 1,2,3-triazolyl xanthenones” (Medchemcomm, 2017).
Converted amounts (≈) assume the structure as drawn.

Legend:
Candida albicans = assay: Antifungal activity against Candida albicans MTCC 9062; type: functional
Outline: (§1)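 Antifungal read-out was MIC in μg mL–1, with fluconazole as the reference drug.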

Staphylococcus aureus = assay: Antibacterial activity against Staphylococcus aureus MTCC 96 by agar dilution method; type: functional
Outline: (§2)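 Minimum inhibitory concentration measured by agar dilution against three Gram-positive and three Gram-negative MTCC strains; read out as MIC.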

Klebsiella aerogenes = assay: Antibacterial activity against Enterobacter aerogenes MTCC 111 by agar dilution method; type: functional; outline: as §2
[1] = system: Mycobacterium tuberculosis; assay: Antimycobacterial activity against Mycobacterium tuberculosis H37Rv ATCC 27294 assessed as inhibition of bacterial growth incubated for 28 days; type: functional; conditions: H37Rv ATCC 27294, 672 h
Outline: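 Agar dilution in Middlebrook 7H11 with OADC, two-fold dilutions at final 50 to 0.78 μg mL–1. Inoculum from fresh 7H11 slants, adjusted to 1 mg mL–1 wet weight in 0.05% Tween 80 saline, diluted 10–2 to about 10^7 cfu mL–1; 5 μL spotted per tube. Incubated at 37 °C. MIC = lowest concentration giving complete growth inhibition, read at 28 days, in triplicate.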

Bacillus subtilis = assay: Antibacterial activity against Bacillus subtilis MTCC 121 by agar dilution method; type: functional; outline: as §2
Bacillus cereus = assay: Antibacterial activity against Bacillus cereus MTCC 430 by agar dilution method; type: functional; outline: as §2
[2] = Lipophilicity, log P of the compound; type: physicochemical; conditions: octanol/water
Outline: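 Value is a calculated log P (clog P), computed rather than measured experimentally.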

Pseudomonas aeruginosa = assay: Antibacterial activity against Pseudomonas aeruginosa MTCC 741 by agar dilution method; type: functional; outline: as §2
Escherichia coli = assay: Antibacterial activity against Escherichia coli MTCC 1652 by agar dilution method; type: functional; outline: as §2
Aspergillus niger = assay: Antifungal activity against Aspergillus niger MTCC 282; type: functional; outline: as §1
[3] = Cytotoxicity in HEK cells assessed as inhibition of cell growth at 50 ug/ml incubated for 72 hrs by MTT assay; type: cell-based; conditions: human, read-out: GI
Outline: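 HEK cells were exposed to compound at 50 μg mL–1 for 72 h. Viability was taken from cellular conversion of MTT to formazan, using a non-radioactive cell proliferation kit.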

Structure (SMILES) | MIC (Candida albicans) [µg/mL] | MIC (Staphylococcus aureus) [µg/mL] | MIC (Klebsiella aerogenes) [µg/mL] | MIC [1] [µg/mL] | MIC (Bacillus subtilis) [µg/mL] | MIC (Bacillus cereus) [µg/mL] | logP [2] | MIC (Pseudomonas aeruginosa) [µg/mL] | MIC (Escherichia coli) [µg/mL] | MIC (Aspergillus niger) [µg/mL] | inhibition at 72 h, 50 ug/ml [3] [%]
CC1(C)CC(=O)C2=C(C1)Oc1ccc3ccccc3c1C2c1cn(-c2ccc(O)cc2)nn1 (configuration not stated) | 3.12 (≈ 7.13 µM) | 6.25 (≈ 14.3 µM) | 6.25 (≈ 14.3 µM) | > 25 | 6.25 (≈ 14.3 µM) | 12.5 (≈ 28.6 µM) | 4.26 | 6.25 (≈ 14.3 µM) | 3.12 (≈ 7.13 µM) | 12.5 (≈ 28.6 µM) | 
CC1(C)CC(=O)C2=C(C1)Oc1ccc3ccccc3c1C2c1cn(-c2cccc(C(F)(F)F)c2)nn1 (configuration not stated) | 100 (≈ 204 µM) | 25 (≈ 51.1 µM) | 25 (≈ 51.1 µM) | > 25 | 50 (≈ 102 µM) | 12.5 (≈ 25.5 µM) | 5.57 | 25 (≈ 51.1 µM) | 100 (≈ 204 µM) | 12.5 (≈ 25.5 µM) | 
O=Cc1cn(-c2cccc(C(F)(F)F)c2)nn1 |  |  |  | > 25 |  |  |  |  |  |  | 
COc1ccc(-n2cc(C=O)nn2)cc1 |  |  |  | 12.5 (≈ 61.5 µM) |  |  |  |  |  |  | 
CC[C@@H](CO)NCCN[C@@H](CC)CO [ETHAMBUTOL] |  |  |  | 7.64 (≈ 37.4 µM) |  |  |  |  |  |  | 
O=Cc1cn(-c2ccc(Cl)cc2)nn1 |  |  |  | 6.25 (≈ 30.1 µM) |  |  |  |  |  |  | 
O=Cc1cn(-c2ccc([N+](=O)[O-])cc2)nn1 |  |  |  | > 25 |  |  |  |  |  |  | 
CC1(C)CC(=O)C2=C(C1)Oc1ccc3ccccc3c1C2c1cn(-c2ccc(Cl)cc2)nn1 (configuration not stated) | 12.5 (≈ 27.4 µM) | 12.5 (≈ 27.4 µM) | 12.5 (≈ 27.4 µM) | 3.12 (≈ 6.85 µM) | 12.5 (≈ 27.4 µM) | 12.5 (≈ 27.4 µM) | 5.21 | 12.5 (≈ 27.4 µM) | 12.5 (≈ 27.4 µM) | 12.5 (≈ 27.4 µM) | 18.1
O=C(O)c1cn(C2CC2)c2cc(N3CCNCC3)c(F)cc2c1=O [CIPROFLOXACIN] |  | ≤ 6.25 | ≤ 6.25 |  | ≤ 6.25 | ≤ 6.25 |  | ≤ 6.25 | ≤ 6.25 |  | 
OC(Cn1cncn1)(Cn1cncn1)c1ccc(F)cc1F [FLUCONAZOLE] | ≤ 3.12 |  |  |  |  |  |  |  |  | ≤ 3.12 | 
O=Cc1cn(-c2ccccc2Cl)nn1 |  |  |  | 25 (≈ 120 µM) |  |  |  |  |  |  | 
COc1ccc(-n2cc(C3C4=C(CCCC4=O)Oc4ccc5ccccc5c43)nn2)cc1 (configuration not stated) | 3.12 (≈ 7.37 µM) | 3.12 (≈ 7.37 µM) | 6.25 (≈ 14.8 µM) | 6.25 (≈ 14.8 µM) | 12.5 (≈ 29.5 µM) | 3.12 (≈ 7.37 µM) | 3.73 | 6.25 (≈ 14.8 µM) | 3.12 (≈ 7.37 µM) | 3.12 (≈ 7.37 µM) | 22.2
COc1ccc(-n2cc(C3C4=C(CC(C)(C)CC4=O)Oc4ccc5ccccc5c43)nn2)cc1 (configuration not stated) | 6.25 (≈ 13.8 µM) | 6.25 (≈ 13.8 µM) | 6.25 (≈ 13.8 µM) | 6.25 (≈ 13.8 µM) | 6.25 (≈ 13.8 µM) | 3.12 (≈ 6.91 µM) | 4.53 | 6.25 (≈ 13.8 µM) | 12.5 (≈ 27.7 µM) | 3.12 (≈ 6.91 µM) | 21.2
COc1ccccc1-n1cc(C2C3=C(CCCC3=O)Oc3ccc4ccccc4c32)nn1 (configuration not stated) | 6.25 (≈ 14.8 µM) | 6.25 (≈ 14.8 µM) | 6.25 (≈ 14.8 µM) | 25 (≈ 59 µM) | 12.5 (≈ 29.5 µM) | 25 (≈ 59 µM) | 3.73 | 6.25 (≈ 14.8 µM) | 12.5 (≈ 29.5 µM) | 12.5 (≈ 29.5 µM) | 
NNC(=O)c1ccncc1 [ISONIAZID] |  |  |  | 0.72 (≈ 5.25 µM) |  |  |  |  |  |  | 
O=Cc1cn(-c2ccc(O)cc2)nn1 |  |  |  | > 25 |  |  |  |  |  |  | 
O=C1CCCC2=C1C(c1cn(-c3ccccc3Cl)nn1)c1c(ccc3ccccc13)O2 (configuration not stated) | > 100 | > 100 | 50 (≈ 117 µM) | 25 (≈ 58.4 µM) | > 100 | > 100 | 4.41 | 50 (≈ 117 µM) | 12.5 (≈ 29.2 µM) | 12.5 (≈ 29.2 µM) | 
O=C1CCCC2=C1C(c1cn(-c3ccccc3)nn1)c1c(ccc3ccccc13)O2 (configuration not stated) | 3.12 (≈ 7.93 µM) | 3.12 (≈ 7.93 µM) | 3.12 (≈ 7.93 µM) | 12.5 (≈ 31.8 µM) | 3.12 (≈ 7.93 µM) | 3.12 (≈ 7.93 µM) | 3.85 | 3.12 (≈ 7.93 µM) | 3.12 (≈ 7.93 µM) | 3.12 (≈ 7.93 µM) | 
CC1(C)CC(=O)C2=C(C1)Oc1ccc3ccccc3c1C2c1cn(-c2ccc([N+](=O)[O-])cc2)nn1 (configuration not stated) | 3.12 (≈ 6.69 µM) | 12.5 (≈ 26.8 µM) | 3.12 (≈ 6.69 µM) | > 25 | 6.25 (≈ 13.4 µM) | 6.25 (≈ 13.4 µM) |  | 12.5 (≈ 26.8 µM) | 3.12 (≈ 6.69 µM) | 6.25 (≈ 13.4 µM) | 
O=C1CCCC2=C1C(c1cn(-c3cccc(C(F)(F)F)c3)nn1)c1c(ccc3ccccc13)O2 (configuration not stated) | 50 (≈ 108 µM) | 6.25 (≈ 13.5 µM) | 12.5 (≈ 27.1 µM) | > 25 | 12.5 (≈ 27.1 µM) | 25 (≈ 54.2 µM) | 4.77 | 6.5 (≈ 14.1 µM) | 12.5 (≈ 27.1 µM) | 50 (≈ 108 µM) | 
O=Cc1cn(-c2ccccc2)nn1 |  |  |  | 25 (≈ 144 µM) |  |  |  |  |  |  | 
COc1ccccc1-n1cc(C2C3=C(CC(C)(C)CC3=O)Oc3ccc4ccccc4c32)nn1 (configuration not stated) | 25 (≈ 55.4 µM) | > 100 | > 100 | 12.5 (≈ 27.7 µM) | > 100 | 50 (≈ 111 µM) | 4.53 | > 100 | 25 (≈ 55.4 µM) | > 100 | 
CC1(C)CC(=O)C2=C(C1)Oc1ccc3ccccc3c1C2c1cn(-c2ccccc2)nn1 (configuration not stated) | 25 (≈ 59.3 µM) | 6.25 (≈ 14.8 µM) | 6.25 (≈ 14.8 µM) | 12.5 (≈ 29.7 µM) | 25 (≈ 59.3 µM) | 12.5 (≈ 29.7 µM) | 4.65 | 25 (≈ 59.3 µM) | 12.5 (≈ 29.7 µM) | 6.25 (≈ 14.8 µM) | 
O=C1CCCC2=C1C(c1cn(-c3ccc(Cl)cc3)nn1)c1c(ccc3ccccc13)O2 (configuration not stated) | > 100 | 12.5 (≈ 29.2 µM) | 12.5 (≈ 29.2 µM) | 3.12 (≈ 7.3 µM) | 50 (≈ 117 µM) | 12.5 (≈ 29.2 µM) | 4.41 | 25 (≈ 58.4 µM) | 12.5 (≈ 29.2 µM) | > 100 | 18.1
CO[C@H]1/C=C/O[C@@]2(C)Oc3c(C)c(O)c4c(O)c(c(/C=N/N5CCN(C)CC5)c(O)c4c3C2=O)NC(=O)/C(C)=C\C=C\[C@H](C)[C@H](O)[C@@H](C)[C@@H](O)[C@@H](C)[C@H](OC(C)=O)[C@@H]1C [RIFAMPIN] |  |  |  | 0.24 (≈ 0.292 µM) |  |  |  |  |  |  | 
O=C1CCCC2=C1C(c1cn(-c3ccc([N+](=O)[O-])cc3)nn1)c1c(ccc3ccccc13)O2 (configuration not stated) | > 100 | > 100 | > 100 | > 25 | > 100 | > 100 |  | 50 (≈ 114 µM) | 50 (≈ 114 µM) | > 100 | 
O=C1CCCC2=C1C(c1cn(-c3ccc(O)cc3)nn1)c1c(ccc3ccccc13)O2 (configuration not stated) | > 100 | > 100 | > 100 | > 25 | > 100 | > 100 | 3.46 | > 100 | > 100 | > 100 | 
CC1(C)CC(=O)C2=C(C1)Oc1ccc3ccccc3c1C2c1cn(-c2ccccc2Cl)nn1 (configuration not stated) | 3.12 (≈ 6.84 µM) | 3.12 (≈ 6.84 µM) | 12.5 (≈ 27.4 µM) | 25 (≈ 54.8 µM) | 6.25 (≈ 13.7 µM) | 3.12 (≈ 6.84 µM) | 5.21 | 6.25 (≈ 13.7 µM) | 3.12 (≈ 6.84 µM) | 3.12 (≈ 6.84 µM) | 
COc1ccccc1-n1cc(C=O)nn1 |  |  |  | > 25 |  |  |  |  |  |  | 
NC(=O)c1cnccn1 [PYRAZINAMIDE] |  |  |  | 50.8 (≈ 412 µM) |  |  |  |  |  |  | 
